What was measured:
A431 cells [1] = assay: Anchorage-independent growth assay in soft agar; format: cell-based, human; conditions: 14 days, n = 4; for effect on size and number of colonies grown in soft agar: 20 μM W-7 or 25 μM W-12, 10% FBS, colonies >60 μm
How it was run: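 A431 cells (10^5 per 60 mm dish) suspended in DMEM ± 10% (v/v) FBS with 10 mM NaOH-Hepes pH 7.5 in 0.3% agarose, layered over 0.5% agarose. Fed every 72–96 h with fresh medium ± 10 nM EGF, 20 μM W-7 or 25 μM W-12 in DMSO; vehicle 0.4% DMSO. Imaged at day 14 with a 4x objective; colonies ≥60 μm counted.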

A431 cells [2] = assay: Artificial wound healing assay; format: cell-based, human; conditions: for effect of W-7/W-12 on cell migration in the absence of EGF: 20 μM, no EGF, time-lapse 48 h, n = 3
A431 cells [3] = assay: Cell detachment assay; format: cell-based, human; conditions: overnight with 20 μg/ml peptides or 20 μM W-7/W-12, then 1 mM EGTA, n = 3
How it was run: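 A431 cells (DMEM, 2 mM L-glutamine, 10% FBS, 37 °C, 5% CO2) were seeded at 10^6 per 60 mm dish in 10% FBS. After 6 h, test peptides (20 μg/ml) or W-7/W-12 (20 μM) in DMSO were added in serum-deprived medium overnight, with 0.2–0.4% DMSO vehicle controls. Cells were then exposed to 1 mM EGTA, and detached cells in aliquots were counted in a Neubauer chamber over time. Values are mean ± SEM percent detached, n = 3.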

hepatocarcinoma cells = conditions: EGF-dependent vs basal EGF-independent proliferation; cited from earlier work
A431 cells [4] = assay: TAMRA-peptides internalization assay, confocal microscopy of living cells; format: cell-based, human
How it was run: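 A431 cells (2.5 × 10^5) were seeded in coverslip-bottom imaging dishes in DMEM with 10% FBS. After 6 h, serum-deprived medium with N-terminal 5(6)-TAMRA-labeled test peptides (20 μg/ml) was added for 5 min or overnight, with free TAMRA (1.7 μM) as control. Living cells were gently washed and imaged by confocal microscopy with a 63x objective, 561 nm laser and white light, taking z-planes every 0.8 μm.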

| Compound | effect on size and number of colonies grown in soft agar (A431 cells [1]) | effect of W-7/W-12 on cell migration in the absence of EGF (A431 cells [2]) | effect on cell detachment with EGTA (A431 cells [3]) | effect of EGF on anchorage-independent growth in soft agar (A431 cells [1]; 10 nM EGF) | delayed action of EGF on the initiation of cell migration (A431 cells [2]; 10 nM EGF, n = 9) | effect of W-7 on proliferation of hepatocarcinoma cells (hepatocarcinoma cells) | membrane blebbing (initiation of apoptosis) of treated cells (A431 cells [4]) |
| --- | --- | --- | --- | --- | --- | --- | --- |
| NCCCCNS(=O)(=O)c1ccc2ccccc2c1 [W-12, N-(4-aminobutyl)-2-naphthalenesulfonamide] | very low effect | increased the initial migration rate of the cells | only partially | – | – | – | – |
| EGF: epidermal growth factor | – | – | – | particularly decreasing the size of the colonies | 11.5 ± 1.4 h | – | – |
| NCCCCCCNS(=O)(=O)c1cccc2c(Cl)cccc12 [W-7, N-(6-aminohexyl)-5-chloro-1-naphthalenesulfonamide] | strongly inhibits | increased the initial migration rate of the cells, particularly with the high affinity inhibitor W-7 | only partially | – | – | inhibits EGF-dependent but not basal EGF-independent proliferation of hepatocarcinoma cells | – |
| 5(6)-carboxytetramethylrhodamine [free TAMRA] | – | – | – | – | – | – | not observed |
